Columns and labels:
Rattus norvegicus [1] = organism: Rattus norvegicus; assay: Compound was tested for its ability to induce catalepsy in rats.; format: functional
Outline: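 Catalepsy was induced in rats with orally dosed compound as a predictor of extrapyramidal liability. ED50 (mg/kg, po) with fiducial limits by Berkson's method.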

Rattus norvegicus [2] = organism: Rattus norvegicus; assay: Compound was tested for inhibition of conditioned avoidance response (CAR ); format: functional
Outline: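 Rats trained to avoid an electric shock, test compound given orally, and block of the conditioned avoidance response scored. ED50 (mg/kg, po) with fiducial limits by the method of Berkson.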

D(2) dopamine receptor = D(2) dopamine receptor (Rattus norvegicus, UniProt P61169); assay: In vitro affinity for rat striatal Dopamine receptor D2 labeled with [3H]spiperone
Chain of D(2) dopamine receptor (P61169 whole entry): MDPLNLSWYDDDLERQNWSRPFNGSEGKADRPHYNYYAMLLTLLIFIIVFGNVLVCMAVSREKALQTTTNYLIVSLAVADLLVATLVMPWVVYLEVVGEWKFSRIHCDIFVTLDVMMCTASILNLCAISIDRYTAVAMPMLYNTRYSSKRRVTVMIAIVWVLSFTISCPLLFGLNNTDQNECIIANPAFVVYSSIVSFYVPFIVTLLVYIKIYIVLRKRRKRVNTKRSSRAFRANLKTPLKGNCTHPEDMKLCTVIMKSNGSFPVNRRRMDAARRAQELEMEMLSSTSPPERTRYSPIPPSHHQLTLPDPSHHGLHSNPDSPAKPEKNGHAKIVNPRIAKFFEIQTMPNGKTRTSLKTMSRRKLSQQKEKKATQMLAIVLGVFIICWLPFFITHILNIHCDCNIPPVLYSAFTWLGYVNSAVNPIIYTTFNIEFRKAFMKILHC

[3] = Lethal dose after intraperitoneal administration in mouse; format: toxicity, organism-based; details: in vivo, ip, read-out: ALD50
[4] = molecular target: T1, Adrenergic receptor alpha-2 (Rattus norvegicus, UniProt P22086+P19328+P22909); assay: Binding affinity against alpha-2 adrenergic receptor was measured using radioligand ([3H]clonidine) binding assay; format: protein assay
T1 sequence (P22086 whole entry): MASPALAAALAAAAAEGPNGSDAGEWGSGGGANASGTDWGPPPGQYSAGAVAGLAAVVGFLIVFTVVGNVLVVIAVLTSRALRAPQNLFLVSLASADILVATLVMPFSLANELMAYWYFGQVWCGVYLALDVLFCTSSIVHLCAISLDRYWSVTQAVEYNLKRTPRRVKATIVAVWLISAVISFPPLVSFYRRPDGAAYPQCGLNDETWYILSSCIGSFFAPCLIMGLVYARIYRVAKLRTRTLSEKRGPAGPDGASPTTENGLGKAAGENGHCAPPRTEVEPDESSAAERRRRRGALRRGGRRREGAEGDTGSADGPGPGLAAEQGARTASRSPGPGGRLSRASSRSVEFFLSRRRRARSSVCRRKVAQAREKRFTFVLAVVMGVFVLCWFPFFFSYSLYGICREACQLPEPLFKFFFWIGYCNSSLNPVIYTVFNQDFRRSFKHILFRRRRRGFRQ
T1 sequence (P19328 whole entry): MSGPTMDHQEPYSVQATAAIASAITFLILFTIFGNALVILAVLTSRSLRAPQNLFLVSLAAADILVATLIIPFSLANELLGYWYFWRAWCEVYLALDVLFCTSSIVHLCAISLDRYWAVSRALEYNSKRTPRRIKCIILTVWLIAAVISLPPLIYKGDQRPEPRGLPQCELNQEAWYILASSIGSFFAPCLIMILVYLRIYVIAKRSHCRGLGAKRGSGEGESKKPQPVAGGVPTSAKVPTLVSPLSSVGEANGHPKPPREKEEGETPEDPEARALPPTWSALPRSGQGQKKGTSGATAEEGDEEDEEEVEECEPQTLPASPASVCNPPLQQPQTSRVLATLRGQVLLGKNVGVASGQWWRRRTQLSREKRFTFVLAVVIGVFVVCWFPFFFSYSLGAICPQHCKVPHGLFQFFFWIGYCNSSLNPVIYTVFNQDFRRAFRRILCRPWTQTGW
T1 sequence (P22909 whole entry): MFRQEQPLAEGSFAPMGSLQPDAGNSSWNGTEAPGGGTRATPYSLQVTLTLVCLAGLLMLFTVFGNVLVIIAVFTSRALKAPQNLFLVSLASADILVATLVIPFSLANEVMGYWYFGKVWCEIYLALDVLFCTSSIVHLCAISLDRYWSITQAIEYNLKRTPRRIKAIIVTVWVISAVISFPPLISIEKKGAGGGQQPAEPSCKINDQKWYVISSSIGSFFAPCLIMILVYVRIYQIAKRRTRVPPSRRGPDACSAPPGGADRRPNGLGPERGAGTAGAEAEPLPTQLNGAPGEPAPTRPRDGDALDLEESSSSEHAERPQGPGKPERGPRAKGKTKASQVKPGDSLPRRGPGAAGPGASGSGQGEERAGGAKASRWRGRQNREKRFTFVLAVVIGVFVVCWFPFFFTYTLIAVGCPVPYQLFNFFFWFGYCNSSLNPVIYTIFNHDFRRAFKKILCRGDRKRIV

Rattus norvegicus [5] = organism: Rattus norvegicus; assay: Compound was tested for inhibition of spontaneous motor activity in rat.; format: functional
[6] = Binding affinity against desipramine receptor was measured using radioligand ([3H]desipramine) binding assay; design: species or system Rattus norvegicus
Mus musculus [7] = organism: Mus musculus; assay: Compound was tested for inhibition of spontaneous motor activity in mouse.; format: functional
[8] = molecular target: GABA-A receptor; anion channel; assay: Inhibition of [3H]muscimol binding to Gamma-aminobutyric acid (GABA-A) receptor; format: protein-complex assay, Rattus norvegicus
Mus musculus [9] = organism: Mus musculus; assay: Compound was tested for inhibition of physostigmine lethality in mouse.; format: functional
Outline: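 Groups of 10 nonfasted male mice dosed orally with test compound (initial 100 mg/kg) or vehicle (distilled H2O or 0.5% methocel). At 30 min, physostigmine given ip at 1.25 mg/kg, and lethality followed for up to 1 h. Active compounds retested at lower doses, 10 mice/dose, for dose response. ED50 by Berkson's method.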

[10] = Binding affinity against imipramine receptor was measured using radioligand ([3H]-imipramine) binding assay; design: species or system Rattus norvegicus
[11] = Binding affinity against glycine receptor was measured using radioligand ([3H]strychnine) binding assay

Work on `Cl.O=C1CC2(CCCC2)CC(=O)N1CCCCN1CCN(c2nsc3ccccc23)CC1` [TIOSPIRONE HYDROCHLORIDE] yielded an ED50 (Rattus norvegicus [1]) of 84.4 mg/kg, an ED50 (Rattus norvegicus [2]) of 10.5 mg/kg and an IC50 (D(2) dopamine receptor) of 8 nM. For the same compound, the LD50 [3] was 1530 mg/kg, the IC50 [4] was > 1000 nM and the ED50 (Rattus norvegicus [5]) was 8.4 mg/kg. For the same compound, the IC50 [6] was > 1000 nM, the ED50 (Mus musculus [7]) was 17.3 mg/kg and the IC50 [8] was > 1000 nM. For the same compound, the ED50 (Mus musculus [9]) was 294 mg/kg, the IC50 [10] was > 1000 nM and the IC50 [11] was > 1000 nM.
